Measurements from ChEMBL document CHEMBL1124859, “Nonsteroidal antiinflammatory drug hydroxamic acids. Dual inhibitors of both cyclooxygenase and 5-lipoxygenase” (J Med Chem, 1990).
pIC50: −log10 of the molar value.

How the values were obtained:
[1] = biological target: T1, Polyunsaturated fatty acid 5-lipoxygenase (Rattus norvegicus, UniProt P12527); assay: Inhibition of 5-lipoxygenase in intact RBL-1 cell line; type: cell-based; settings: for pIC50: read-out: IC50
T1 sequence (P12527 whole entry): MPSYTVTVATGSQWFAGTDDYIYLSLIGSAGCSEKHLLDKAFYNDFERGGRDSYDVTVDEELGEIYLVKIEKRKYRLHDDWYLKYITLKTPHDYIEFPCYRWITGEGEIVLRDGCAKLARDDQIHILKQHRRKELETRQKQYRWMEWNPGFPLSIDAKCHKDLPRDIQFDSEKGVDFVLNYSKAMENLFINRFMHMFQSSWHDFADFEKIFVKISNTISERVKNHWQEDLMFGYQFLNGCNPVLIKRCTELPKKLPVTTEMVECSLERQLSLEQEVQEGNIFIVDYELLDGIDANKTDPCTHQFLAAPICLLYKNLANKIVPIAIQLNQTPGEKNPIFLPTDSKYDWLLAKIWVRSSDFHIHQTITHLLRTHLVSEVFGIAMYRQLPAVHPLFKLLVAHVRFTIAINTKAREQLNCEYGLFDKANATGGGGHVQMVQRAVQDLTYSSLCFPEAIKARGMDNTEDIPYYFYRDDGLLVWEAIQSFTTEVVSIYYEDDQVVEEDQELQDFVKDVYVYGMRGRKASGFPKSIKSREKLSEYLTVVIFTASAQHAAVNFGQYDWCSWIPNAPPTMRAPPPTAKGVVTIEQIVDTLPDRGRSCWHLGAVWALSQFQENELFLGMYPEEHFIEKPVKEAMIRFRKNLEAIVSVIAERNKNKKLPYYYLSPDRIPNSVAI
In short: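 RBL-1 cells at 2 × 10⁶ cells/mL were held in PBS with 1.0 mM Ca²⁺. They were incubated with or without inhibitor for 7 min at 37 °C, with 5 μM ionophore A-23187. LTB₄ was measured by radioimmunoassay. IC50 came from regression of percent inhibition against inhibitor concentration; otherwise percent inhibition at the highest concentration tested was given.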

[2] = tested on: Rattus norvegicus; assay: In vivo ulcerogenicity was determined after peroral administration at a dose of 200 mg/kg in rat; No significant ulceration; type: functional, organism-based; design: dose 200 mg/kg
[3] = tested on: Rattus norvegicus; assay: In vivo percent inhibition of mycobacterium foot-pad edema (MFE) after peroral administration was determined.; type: functional
In short: (§1)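 Compounds were given orally to rats at the stated doses in mg/kg. Groups held 7–14 animals each. Foot-pad edema was scored as percent inhibition against controls, or as the dose giving a set level of inhibition (ID25 or ID40).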

[4] = organism: Rattus norvegicus; assay: Relative binding affinity to 5-lipoxygenase and cyclooxygenase
[5] = tested on: Rattus norvegicus; assay: In vivo ulcerogenicity was determined after peroral administration in rat; type: functional
In short: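 Rats were dosed orally. The ulcerogenic dose (UD50) was taken as the oral dose in mg/kg that produced ulcers in 50% of the rats tested.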

[6] = tested on: Rattus norvegicus; assay: In vivo percent inhibition of carrageenan foot-pad edema (CFE) after peroral administration was determined.; type: functional; in short: as §1

SMILES | pIC50 [1] | ID40 [3] | IC50 ratio [4] | further results
CC1=C(CC(=O)O)c2cc(F)ccc2/C1=C\c1ccc([S+](C)[O-])cc1 (centres undefined) | < 4.00 | – | – | –
Cc1ccc(Cl)c(Nc2ccccc2C(=O)NO)c1Cl | – | 27 mg/kg | – | UD50 [2]: No significant inhibition
CC(C)Cc1ccc(C(C)C(=O)N(C)O)cc1 (centres undefined) | 5.92 | – | 0.06 | –
CC(C)Cc1ccc(C(C)C(=O)NO)cc1 (centres undefined) [IBUPROXAM] | 4.70 | – | 2 | –
CONC(=O)Cc1c(C)n(C(=O)c2ccc(Cl)cc2)c2ccc(OC)cc12 | – | – | > 120 | UD50 [5]: 42 mg/kg
CONC(=O)c1ccccc1Nc1c(Cl)ccc(C)c1Cl | – | 24 mg/kg | – | UD50 [2]: No significant inhibition; ID25 [6]: 1.3 mg/kg
Cc1ccc(Cl)c(Nc2ccccc2C(=O)N(C)O)c1Cl | – | 2.5 mg/kg | – | UD50 [2]: No significant inhibition; ID25 [6]: 0.2 mg/kg
CONC(=O)CC1=C(C)/C(=C/c2ccc([S+](C)[O-])cc2)c2ccc(F)cc21 (centres undefined) | 4.59 | – | – | –
CC(C)Cc1ccc(C(C)C(=O)O)cc1 (centres undefined) [IBUPROFEN] | – | – | – | IC50 ([1]; rbl-1): No significant inhibition
COc1ccc2c(c1)c(CC(=O)N(O)C(C)C)c(C)n2C(=O)c1ccc(Cl)cc1 | – | 0.82 mg/kg | – | UD50 [2]: No significant inhibition
Cc1ccc(Cl)c(Nc2ccccc2C(=O)[O-])c1Cl.O.[Na+] [MECLOFENAMATE SODIUM] | – | 0.39 mg/kg | – | UD50 [5]: 36 mg/kg; ID25 [6]: 8.2 mg/kg
COc1ccc2c(c1)c(CC(=O)NO)c(C)n2C(=O)c1ccc(Cl)cc1 [OXAMETACIN] | – | – | 6.8 | UD50 [5]: 103 mg/kg
COc1ccc2c(c1)c(CC(=O)O)c(C)n2C(=O)c1ccc(Cl)cc1 [INDOMETHACIN] | < 4.00 | 0.21 mg/kg | – | UD50 [5]: 5.4 mg/kg
CONC(=O)C(C)c1ccc(CC(C)C)cc1 (centres undefined) | < 4.49 | – | > 5.5 | –
